Here are results for nine compounds from ChEMBL document CHEMBL4390639, “Design, Synthesis, and Biological Evaluation of Novel Allosteric Protein Disulfide Isomerase Inhibitors” (J Med Chem, 2019).

pIC50: −log10 of the molar value. Calls of active or inactive are those of the source. The rule behind the calls is not given here. Some results are limits rather than exact numbers.

In assay [1] the target is T1, Protein disulfide-isomerase (Homo sapiens, UniProt P07237). Kind of assay: Inhibition of recombinant human N-terminal His-tagged PDI expressed in Escherichia coli BL21 (DE3) pLysS assessed as reduction in enzyme-mediated bovine insulin aggregation.
Target sequence in this assay (P07237 whole entry): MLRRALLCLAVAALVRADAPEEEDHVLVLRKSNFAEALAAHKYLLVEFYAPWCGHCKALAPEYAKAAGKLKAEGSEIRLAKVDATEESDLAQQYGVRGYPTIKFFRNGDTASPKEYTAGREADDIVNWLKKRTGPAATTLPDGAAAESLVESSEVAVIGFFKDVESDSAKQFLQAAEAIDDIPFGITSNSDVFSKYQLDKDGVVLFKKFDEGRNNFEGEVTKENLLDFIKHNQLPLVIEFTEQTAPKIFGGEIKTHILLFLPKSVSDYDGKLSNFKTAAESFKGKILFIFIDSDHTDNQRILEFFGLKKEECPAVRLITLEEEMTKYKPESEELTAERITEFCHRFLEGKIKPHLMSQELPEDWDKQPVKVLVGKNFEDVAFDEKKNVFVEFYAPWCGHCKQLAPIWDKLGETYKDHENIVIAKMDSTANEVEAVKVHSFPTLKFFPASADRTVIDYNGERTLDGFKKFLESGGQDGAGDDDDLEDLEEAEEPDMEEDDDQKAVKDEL
For assay [2], the system named is U-87 MG. Kind of assay: Inhibition of colony formation in human U87MG cells assessed as combination index at 1 to 30 uM measured after 24 hrs in presence of arsenic trioxide by crystal violet staining based assay. The assay is classed as functional, U-87MG ATCC.
The subject of assay [3] is U-87 MG. The assay can be described thus: Cytotoxicity against human U87MG cells assessed as inhibition of cell growth measured after 72 hrs by MTT assay. The assay is classed as functional, cell-based, U-87MG ATCC. As to conditions: Homo sapiens, U-87 MG, 72 h; read-out: IC50. In short, it runs like this:
(§1)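 A172 and NU04 cells were seeded at 4000 cells/well and U87MG at 5000 cells/well, incubated overnight at 37 °C, 5% CO2, then exposed to compound or vehicle for 72 h. MTT (3 mg/mL) was added for 4 h, formazan was dissolved in DMSO, and absorbance was read at 570 nm. IC50 came from nonlinear regression; mean ± SD of at least three experiments.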

Assay [4] deals with A 172. Kind of assay: Cytotoxicity against human A172 cells assessed as inhibition of cell growth measured after 72 hrs by MTT assay. The assay is classed as functional, cell-based. As to conditions: Homo sapiens, A 172, 72 h; read-out: IC50. In short, it runs like this: as §1
Background: Tetrazolium assays rely on reduction of a dye to a coloured formazan, in cell work by metabolically active cells.

A short description of assay [5]: Cytotoxicity against human NU04 cells assessed as inhibition of cell growth measured after 72 hrs by MTT assay. It is filed as functional, cell-based. Conditions: Homo sapiens, 72 h; read-out: IC50. An outline of the steps:
as §1

The test system of assay [6] is U-87 MG. The assay can be described thus: Cytotoxicity against human U87MG cells assessed as inhibition of cell proliferation at <IC50 treated for 24 hrs, measured after 10 days by colony formation assay relative to control.
The target of assay [7] is Eukaryotic translation initiation factor 2 subunit 1 (Homo sapiens) (UniProt P05198). The assay can be described thus: Induction of EIF2alpha phosphorylation in human U87MG cells at 10 ug/ml measured after 2 hrs by Western blot analysis. It is filed as cell-based. In short, it runs like this:
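U87MG cells (0.5 x 10^6 per well) exposed to tunicamycin at 10 µg/mL for 2 h. Cells lysed by sonication in Tris/NaCl/Triton X-100/SDS buffer, pH 7.4, and cleared at 13,500×g, 4 °C. Protein was measured by BCA, and 30 µg was run on 10% acrylamide gels and transferred to PVDF. Antibody signal was read by fluorescence imaging.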

Assay [8] has the same target. Kind of assay: Induction of EIF2alpha phosphorylation in human A172 cells at 10 ug/ml measured after 2 hrs by Western blot analysis. The assay is classed as cell-based. A general note: In western blotting, separated proteins are transferred to a membrane and probed.
In assay [9] the test system is U-87 MG. Kind of assay: Inhibition of colony formation in human U87MG cells […] by crystal violet staining based assay. It is filed as functional, cell-based. Conditions: U-87MG ATCC. In short, it runs like this: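 Clonogenicity: U87MG cells seeded at 200 cells/well, left overnight, treated 24 h, then medium replaced and cells grown ten days. Stained 30 min with crystal violet, washed, imaged; normalized well intensity from three independent experiments.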

For the next assay, the system named is HFF-1. The assay can be described thus: Cytotoxicity against HFF1 cells assessed as inhibition of cell growth measured after 72 hrs by MTT assay. The assay is classed as cell-based. Conditions: Homo sapiens, HFF-1, 72 h. In short, it runs like this:
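Cells grown as monolayers at 37 °C, 5% CO2, seeded and left overnight, then exposed to drug or vehicle for 72 h. MTT (20 μL of 3 mg/mL) added for 4 h, supernatant removed, formazan dissolved in DMSO, absorbance read at 570 nm. IC50 from nonlinear regression of log concentration–response curves; at least three independent experiments.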

Assay [10] is described as follows: Therapeutic ratio of IC50 for HFF1 cells to IC50 for human NU04 cells. In short, it runs like this:
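Ratio of two growth-inhibition IC50s, HFF-1 normal human fibroblasts over NU04 glioma cells. Cells were grown as monolayers at 37 °C in 5% CO2, with NU04 seeded at 4000 cells/well. After overnight attachment, cells were exposed to compound or vehicle for 72 h. MTT (3 mg/mL) was added for 4 h, and formazan dissolved in DMSO was read at 570 nm. IC50s came from nonlinear regression of log concentration-response curves, with at least three independent experiments.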

In assay [11] the target is T1, Protein disulfide-isomerase. Kind of assay: Binding affinity to recombinant human N-terminal His-tagged PDI expressed in Escherichia coli BL21 (DE3) pLysS assessed as change in melting temperature at 100 uM by ROX dye based thermal shift assay. An outline of the steps:
(§2)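 Purified wild-type, C53S/C397S or H256A PDI at 0.5 mg/mL in 50 mM Tris, pH 7.0, with or without 100 μM compound, was mixed with ROX dye in a 20 µL well. DMSO (5% in buffer) was the control. Samples were heated 25–99 °C at 1 °C/min, and the Boltzmann melting temperature shift versus DMSO was reported. Mean ± SD of three experiments.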
Target sequence in this assay (P07237 18-508 limits assumed): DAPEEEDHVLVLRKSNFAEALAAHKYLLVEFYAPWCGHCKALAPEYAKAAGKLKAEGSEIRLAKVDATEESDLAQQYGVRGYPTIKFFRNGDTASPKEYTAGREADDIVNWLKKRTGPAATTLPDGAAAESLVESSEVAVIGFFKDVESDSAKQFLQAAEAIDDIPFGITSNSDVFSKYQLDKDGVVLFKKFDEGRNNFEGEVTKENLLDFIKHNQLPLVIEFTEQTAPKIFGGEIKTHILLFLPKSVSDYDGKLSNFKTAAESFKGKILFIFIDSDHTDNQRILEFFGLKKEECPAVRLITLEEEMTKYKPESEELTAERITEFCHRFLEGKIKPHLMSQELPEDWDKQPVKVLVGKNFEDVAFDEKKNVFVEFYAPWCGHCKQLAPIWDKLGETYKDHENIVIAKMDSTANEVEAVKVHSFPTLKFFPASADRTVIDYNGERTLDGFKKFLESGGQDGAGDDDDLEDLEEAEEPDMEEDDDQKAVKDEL

Assay [12] has as its target Eukaryotic translation initiation factor 2 subunit 1 (Homo sapiens) (UniProt P05198). Kind of assay: Induction of EIF2alpha phosphorylation in human U87MG cells at 20 uM measured after 2 hrs by Western blot analysis. It is filed as cell-based. In short, it runs like this:
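eIF2α phosphorylation in U87MG cells after 2 h with 1 µM PACMA31 or 20 µM analogues; tunicamycin 10 µg/mL as comparator. Lysates (Tris/NaCl/Triton/SDS, sonicated) quantified by BCA; 30 µg protein separated on 10% gels, blotted to PVDF, probed for phospho-eIF2α, detected by fluorescence.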

For assay [13], the system named is U-87 MG. Kind of assay: Induction of endoplasmic reticulum stress in human U87MG cells assessed as increase in GRP78 expression at 20 uM measured after 24 hrs by Western blot analysis. It is filed as functional, cell-based. As to conditions: U-87MG ATCC. An outline of the steps: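 ER-stress immunoblot: 0.5 x 10^6 U87MG cells/well treated for 24 h with 20 µM analogues, 1 µM PACMA31 or DMSO; tunicamycin 10 µg/mL for 2 or 24 h as positive control. Lysis in Tris/NaCl/Triton/SDS buffer with sonication; 30 µg protein on 10% gels, transferred to PVDF, GRP78 probed, fluorescence imaging.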

Assay [14] has as its target Eukaryotic translation initiation factor 2 subunit 1 (Homo sapiens) (UniProt P05198). The assay can be described thus: Induction of EIF2alpha phosphorylation in human A172 cells at 20 uM measured after 2 hrs by Western blot analysis. The assay is classed as cell-based.
Assay [15] relates to A 172. The assay can be described thus: Induction of endoplasmic reticulum stress in human A172 cells assessed as increase in GRP78 expression at 20 uM measured after 24 hrs by Western blot analysis. It is filed as functional, cell-based.
The subject of assay [16] is U-87 MG. The assay can be described thus: Effect on PDI expression in human U87MG cells at 20 uM measured after 24 hrs by Western blot analysis. The assay is classed as functional, cell-based. Conditions: U-87MG ATCC.
Assay [17] has as its system A 172. Kind of assay: Effect on PDI expression in human A172 cells at 20 uM measured after 24 hrs by Western blot analysis. The assay is classed as functional, cell-based.
The subject of assay [18] is U-87 MG. The assay can be described thus: Effect on MMP2 expression in human U87MG cells at 10 uM measured after 24 hrs by Western blot analysis. The assay is classed as functional, cell-based. Conditions: U-87MG ATCC.
Assay [19] deals with Focal adhesion kinase 1 (Homo sapiens) (UniProt Q05397). Kind of assay: Effect on FAK phosphorylation in human U87MG cells at 10 uM measured after 24 hrs by Western blot analysis. The assay is classed as cell-based.
Sequence of Focal adhesion kinase 1 (Homo sapiens) (Q05397 2-1052 limits assumed): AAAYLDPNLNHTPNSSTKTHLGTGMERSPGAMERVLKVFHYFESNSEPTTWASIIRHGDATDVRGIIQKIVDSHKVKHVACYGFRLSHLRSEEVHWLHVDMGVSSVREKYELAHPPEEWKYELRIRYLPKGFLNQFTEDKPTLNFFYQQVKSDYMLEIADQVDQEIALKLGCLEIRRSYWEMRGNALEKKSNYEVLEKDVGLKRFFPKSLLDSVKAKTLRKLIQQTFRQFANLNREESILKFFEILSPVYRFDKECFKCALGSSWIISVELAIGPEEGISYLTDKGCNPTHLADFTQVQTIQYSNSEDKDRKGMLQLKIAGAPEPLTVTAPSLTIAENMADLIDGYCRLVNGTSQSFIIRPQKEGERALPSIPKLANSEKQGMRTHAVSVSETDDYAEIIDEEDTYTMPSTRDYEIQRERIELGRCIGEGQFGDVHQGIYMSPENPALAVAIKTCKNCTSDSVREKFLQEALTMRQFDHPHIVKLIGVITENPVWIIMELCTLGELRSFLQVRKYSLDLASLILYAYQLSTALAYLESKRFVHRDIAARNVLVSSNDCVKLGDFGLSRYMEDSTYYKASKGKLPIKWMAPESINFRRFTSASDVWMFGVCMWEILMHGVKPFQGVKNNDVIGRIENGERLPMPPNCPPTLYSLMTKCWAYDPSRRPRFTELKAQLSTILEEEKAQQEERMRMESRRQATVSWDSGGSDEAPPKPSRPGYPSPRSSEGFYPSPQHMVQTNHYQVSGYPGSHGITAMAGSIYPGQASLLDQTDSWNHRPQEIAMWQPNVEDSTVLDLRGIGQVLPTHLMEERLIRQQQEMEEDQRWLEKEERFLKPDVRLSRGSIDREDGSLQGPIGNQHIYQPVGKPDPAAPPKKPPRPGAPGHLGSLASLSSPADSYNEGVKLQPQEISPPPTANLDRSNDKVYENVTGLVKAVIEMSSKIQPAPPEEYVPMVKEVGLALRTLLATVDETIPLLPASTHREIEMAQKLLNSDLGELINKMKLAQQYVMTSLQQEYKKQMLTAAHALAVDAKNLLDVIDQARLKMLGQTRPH
The subject of assay [20] is Protein disulfide-isomerase (Homo sapiens), P07237 [H256A]. Kind of assay: Inhibition of recombinant human N-terminal His-tagged PDI H256A mutant expressed in Escherichia coli BL21 (DE3) pLysS at 10 uM assessed as reduction in enzyme-mediated bovine insulin aggregation. In short, it runs like this: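 Insulin reductase assay against H256A PDI: 0.4 μM enzyme preincubated with compounds at 10 μM for 1 h at 37 °C in 100 mM sodium phosphate, 2 mM EDTA, 8 μM DTT, pH 7.0. Then 500 μM DTT and 130 μM bovine insulin added; aggregation read at 620 nm at room temperature. Activity % from OD change at 0 and 80 min, relative to PDI and DTT-only controls; three experiments.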

Assay [21] has as its system U-87 MG. Kind of assay: Cytotoxicity against human U87MG cells assessed as inhibition of cell proliferation at <IC50 treated for 24 hrs and measured after 10 days by colony formation assay relative to control.
Assay [22] deals with A 172. Kind of assay: Induction of morphological changes in human A172 cells at 40 uM measured after 48 hrs by Giemsa-staining based microscopic analysis. It is filed as functional, cell-based.
Assay [23] has as its target T1, Protein disulfide-isomerase. Kind of assay: Inhibition of recombinant human N-terminal His-tagged PDI expressed in Escherichia coli BL21 (DE3) pLysS at 100 uM measured after 1 hr by ANS dye based fluorescence spectra analysis. In short, it runs like this: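 ANS spectral scan: PDI incubated with 100 μM compounds or matching DMSO in TBS for 1 h at 37 °C. ANS then added and incubated 20 min at 25 °C in the dark. Fluorescence spectrum recorded with excitation 370 nm, emission 400–700 nm.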
Target sequence in this assay (P07237 18-508 limits assumed): as the sequence (P07237 18-508 limits assumed) above

Assay [24] concerns Protein disulfide-isomerase (Homo sapiens), P07237 [H256A]. Kind of assay: Binding affinity to recombinant human N-terminal His-tagged PDI H256A mutant expressed in Escherichia coli BL21 (DE3) pLysS assessed as change in melting temperature at 100 uM by ROX dye based thermal shift assay. An outline of the steps: as §2
Sequence of Protein disulfide-isomerase (Homo sapiens), P07237 [H256A] (P07237 whole entry H256A): as the sequence (P07237 whole entry) above, with H256A counted along it
The test system of assay [25] is U-87 MG. Kind of assay: Cytotoxicity against human U87MG cells assessed as inhibition of cell proliferation at <IC50 measured after 72 hrs by MTT assay relative to control. The assay is classed as functional, U-87MG ATCC.

Sequence of Eukaryotic translation initiation factor 2 subunit 1 (Homo sapiens) (P05198 whole entry): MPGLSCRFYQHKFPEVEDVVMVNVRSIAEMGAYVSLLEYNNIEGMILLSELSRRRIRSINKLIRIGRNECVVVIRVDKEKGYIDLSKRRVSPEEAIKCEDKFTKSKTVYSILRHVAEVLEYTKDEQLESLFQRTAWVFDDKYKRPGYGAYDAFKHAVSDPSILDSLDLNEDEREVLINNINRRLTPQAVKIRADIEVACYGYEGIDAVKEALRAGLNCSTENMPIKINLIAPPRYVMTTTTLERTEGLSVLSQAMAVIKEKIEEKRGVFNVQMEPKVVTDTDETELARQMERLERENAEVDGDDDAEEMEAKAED

Consider `N#Cc1cccc(/C=C/C(=O)c2ccc(S(N)(=O)=O)cc2)c1`, for which, in assay [1], the pIC50 (as a rule, −log10 of the IC50, conventionally taken in molar units) is 5.18. Besides, the CI in the assay with U-87 MG [2] is less than 1.
On to `N#Cc1cccc(/C=C/C(=O)c2ccc(F)c(O)c2)c1`, for which the pIC50 is 5.94 in [1], 4.64 in the assay with U-87 MG [3], 4.77 with A 172 [4] and 4.97 in assay [5]. In addition, the “inhibition (INH)” value in the assay on U-87 MG [6] is reported as more than 50%.
On to `CCCCCCCCCCCCC/C=C/C(=O)N[C@H]1[C@H](O[C@H]2O[C@H](CO)[C@@H](O)[C@H](O)[C@H]2NC(C)=O)O[C@H](C[C@@H](O)[C@H]2O[C@@H](n3ccc(=O)[nH]c3=O)[C@H](O)[C@@H]2O)[C@H](O)[C@@H]1O`, for which the result in assay [7] and in assay [8] was Active.
With `O=C(/C=C/c1ccc(-c2ccncc2)cc1)c1cccc(O)c1`, the pIC50 in [1] is 6.68; with U-87 MG [3], 4.60; with A 172 [4], 4.95; in assay [5], 5.42; with HFF-1, 4.50. Also, the inhibition result in the assay on U-87 MG [9] is “Dose-dependent effect”. The “Ratio IC50” value in assay [10] came to 8.39. The ΔTm – broadly, the shift of the melting midpoint relative to a reference – in assay [11] came to 0.34 °C. Besides, the result (in assay [12]; in the assay on U-87 MG [13]; in [14]; with A 172 [15]) was Active. Moreover, the result (in the assay on U-87 MG [16]; with A 172 [17]; in the assay with U-87 MG [18]; in assay [19]) was inactive. Moreover, the inhibition result in assay [20] is “inactive”. Moreover, the “inhibition (INH)” value in the assay on U-87 MG [21] is recorded as more than 50%.
For the compound `CN(C)S(=O)(=O)c1ccc(C(=O)/C=C/c2cccc(C#N)c2)cc1`, the pIC50 in assay [1] was 5.21. Moreover, the CI with U-87 MG [2] was less than 1.
Turning to `N#Cc1cccc(/C=C/C(=O)c2ccc(O)c(F)c2)c1`, the pIC50 in [1] is 5.94; with U-87 MG [3] it was 4.54; in the assay on A 172 [4], 4.66; in assay [5] it was 5.01. For the same compound, the “inhibition (INH)” value in the assay on U-87 MG [6] is more than 50%.
For `COc1ccc(C(=O)/C=C/c2cccc(C#N)c2)cc1`, the pIC50 in assay [1] was less than 3.30. Moreover, the outcome in the assay with A 172 [22] was inactive. The ΔTm in assay [11] was -0.24 °C. In addition, in assay [23], the inhibition entry is “inactive”.
Turning to `C[C@]12CC[C@@H]3c4ccc(O)cc4CC[C@H]3[C@@H]1CC[C@@H]2O`, in assay [24], the outcome was inactive.
Regarding `CCN(CC)S(=O)(=O)c1ccc(C(=O)/C=C/c2cccc(C#N)c2)cc1`, the negative logarithm of the IC50 (pIC50) in assay [1] was 5.91; in the assay with U-87 MG [3], 4.75; in the assay on A 172 [4], 4.58; in [5], 4.70. Also, the “inhibition (INH)” value in the assay on U-87 MG [25] is listed as more than 50%. For the same compound, the CI with U-87 MG [2] is given as less than 1.
